# Source: PubChem
# TAAR1 ag = human TAAR1 agonists, primary screen, Fluo-8 calcium fluorescence, CHO RD-HGA16 cells. Trace amine-associated receptor 1 (Homo sapiens), Q96RJ0. vehicle wells 0%, saturating PEA agonist 100%. activation, % at 3 µM. hit rate 0.99% among 360,000;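 active = activation above the mean activation of all test compounds in the run plus 3 SD, cut at about 38% in these data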
#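 Repeats: no replicates (n 1) | Material: CHO-derived RD-HGA16 cells with stable Gα16 and human TAAR1 | Technique: Kinetic Fluo-8 calcium fluorescence | Schedule: 17-24 h seeding, 75 min 37 °C dye, 30 min RT | Evaluation: % activation from peak over basal fluorescence ratio, DMSO-to-PEA scaled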
# TAAR1 antagonist = human TAAR1 antagonists, primary screen, Fluo-8 calcium fluorescence, CHO RD-HGA16 cells; Trace amine-associated receptor 1 (Homo sapiens), Q96RJ0; antagonist; inhibition, % at 3 µM; hit rate 1.5% among 360,000;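 active = inhibition above a per-plate cutoff, the mean inhibition of test compounds on that plate plus 3 SD, cut at about 49% in these data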;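 also: 0% = DMSO plus EC80 beta-PEA response and 100% = DMSO alone without agonist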
#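 Test system – hTAAR1-expressing CHO RD-HGA16 cells, Gα16-coupled · Reagent – β-PEA at EC80 concentration, post-compound challenge · Compound dosing – 3 µM, single point · Timing – 140 s kinetic read after compound, 140 s after agonist · Detection – Fluo-8 intracellular calcium dye fluorescence, real-time kinetic reads · Control set – DMSO and EC80 PEA controls · Repeats – n of 1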
# OXTR agonist = human OXTR agonists, primary screen, fluorescence, CHO-OTR cells, Fluo-8 calcium. Fluo-8 calcium fluorescence; normalized: DMSO 0%, oxytocin 100%. activation, % at 3 µM. hit rate 0.32% among 320,000. AID 2435, 2010;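 active = activation above the mean of all tested compounds plus 3 SD, cutoff set per screening run, cut at about 20% in these data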;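 also: peak over basal fluorescence ratio from a 100 s FLIPR kinetic read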
# V1aR counter = agonists of human V1a receptor, primary screen, counter-screen for OXTR agonist project, fluorescence, CHO-V1R cells. Fluo-8 calcium fluorescence, agonist mode; 0% DMSO, 100% 3 nM vasopressin. hit rate 0.25% among 320,000. activation, % at 3 µM;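 active = activation above the mean activation of all tested compounds plus 3 SD, per screening run, cut at about 20% in these data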;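 also: signal is peak over basal fluorescence ratio across a 100 second FLIPR read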
# Target sequence (P37288 whole entry, looked up): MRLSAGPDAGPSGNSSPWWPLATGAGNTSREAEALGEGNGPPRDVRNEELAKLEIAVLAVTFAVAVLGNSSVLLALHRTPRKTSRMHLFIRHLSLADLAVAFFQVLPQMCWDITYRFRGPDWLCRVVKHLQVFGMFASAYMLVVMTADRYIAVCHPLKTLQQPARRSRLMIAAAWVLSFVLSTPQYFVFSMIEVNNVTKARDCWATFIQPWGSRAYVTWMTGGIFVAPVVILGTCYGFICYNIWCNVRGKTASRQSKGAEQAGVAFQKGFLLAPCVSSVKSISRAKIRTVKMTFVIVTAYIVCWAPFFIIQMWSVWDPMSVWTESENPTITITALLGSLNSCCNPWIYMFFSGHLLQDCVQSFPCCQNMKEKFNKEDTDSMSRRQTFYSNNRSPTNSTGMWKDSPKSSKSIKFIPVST
# OXTR potentiate = human OXTR potentiators, primary screen, fluorescence, CHO-OTR cells, Fluo-8 calcium; activation, % at 3 µM; Fluo-8 calcium fluorescence, potentiator mode; 0% = oxytocin EC15, 100% = EC100; AID 2445, 2010; hit rate 0.061% among 320,000; Oxytocin receptor (Homo sapiens), P30559;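 active = activation above that plate's cutoff, the mean activation of tested compounds plus 3 SD, cut at about 6.6% in these data, passing the limit was not always enough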;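 also: 100% uses oxytocin at 75 nM as the full agonist control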
#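 System: human OTR in CHO cells / Also added: sub-maximal oxytocin, roughly EC15 / Control set: EC15 oxytocin low, 75 nM oxytocin high / Schedule: 6 min compound pre-incubation at room temperature, 100 s kinetic read / Compound: single-point 3.0 µM / Replication: singlicate / Technique: Fluo-8 calcium dye fluorescence / Read-out basis: % activation of max/min ratio relative to oxytocin controls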
# TAAR1 ag conf = human TAAR1 agonists, retest of hits, confirmation, Fluo-8 calcium fluorescence, CHO RD-HGA16 cells; shares compounds with TAAR1 ag; scaled: DMSO 0%, maximal phenethylamine 100%; activation, % at 3 µM; hit rate 82% among 2,400; AID 651783, 2012;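 active = activation above a cutoff set at the run's mean compound activation plus 3 SD, cut at about 39% in these data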
# Ga16 nonsel ag = nonselective calcium mobilization agonists, CHO-Ga16 cells, counter-screen for hTAAR1 agonist project, cell-based, fluorescence, CHO-Ga16 parental line. shares compounds with TAAR1 ag. Fluo-8 calcium fluorescence; normalized to maximal ATP response, DMSO zero. activation, % at 3 µM. hit rate 50% among 2,400. AID 651787, 2012;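 active = activation above the run cutoff, the mean activation over all tested wells plus 3 SD, cut at about 12% in these data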;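 also: 0% = DMSO wells and 100% = maximal ATP response on the peak over basal ratio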
# TAAR1 desensitize = TAAR1 desensitization by agonist hits, confirmation, counter-screen for TAAR1 agonist project, cell-based, fluorescence, tachyphylaxis; shares compounds with TAAR1 ag; CHO RD-HGA16 hTAAR1, Fluo-8 calcium, beta-PEA response inhibition; inhibition, % at 3 µM; hit rate 46% among 2,400; AID 651951, 2012;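 active = inhibition above the run cutoff, the mean inhibition of all test compounds plus 3 SD, cut at about 49% in these data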;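 also: beta-PEA stimulus applied at its EC80; loss of beta-PEA calcium signal after compound pretreatment read as receptor desensitization; 0% = DMSO with beta-PEA at EC80 and 100% = DMSO alone without agonist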
# Ga16 antag count = inhibition of ATP-evoked calcium response in CHO-Ga16 cells, counter-screen for TAAR1 agonist project, cell-based, fluorescence; shares compounds with TAAR1 ag; CHO-Ga16 ATP-induced calcium, Fluo-8 fluorescence; inhibition, % at 3 µM; hit rate 39% among 2,400;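 active = inhibition above the plate's mean compound inhibition plus 3 SD, computed per plate, cut at about 22% in these data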;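 also: 0% = EC80 ATP with DMSO and 100% = DMSO wells without ATP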
# Starred values were filed as active, the others as inactive; . = not tested or not shown. Compounds with a hit are over-represented: about 2.3% of the library has one in this group of screens.
SMILES,TAAR1 ag,TAAR1 antagonist,OXTR agonist,V1aR counter,OXTR potentiate,TAAR1 ag conf,Ga16 nonsel ag,TAAR1 desensitize,Ga16 antag count
CN1C(C(=O)NCCc2cccs2)CC2Cn3c(nc4cc5ccccc5cc43)C21 (centres undefined),78*,51*,4,3,-4,92*,15*,83*,11
CCCCCCCCOc1ccc(C2CC(=O)NC2=O)cc1 (centres undefined),-1,8,0,0,-6,.,.,.,.
Cc1ccc(C)c(N2CCN(C(=O)CCCn3ncn4c(cc5occc54)c3=O)CC2)c1,2,-13,2,6,-10,.,.,.,.
Cc1cc(CSc2ccccc2)ccc1NC(=O)c1ccc(CN2CCOCC2)cc1,5,19,8,8,-12,.,.,.,.
CC1CCN(c2ccc(NC(=O)Cc3ccccc3)cc2)CC1,84*,53*,2,-1,-9,-1,20*,1,13
COc1ccc(CN2C(=O)[C@@H]3Cc4c([nH]c5ccccc45)C(C)(C)N3C2=O)cc1,5,30,4,2,-12,.,.,.,.
COc1ccc2c(c1)C=C(CN1CCC(CO)(CCc3ccccc3)CC1)CO2,10,7,3,2,-4,.,.,.,.
COc1ccccc1OCC(=O)Nc1ccncc1,2,3,4,2,3,.,.,.,.
CCOC(=O)C(NCCc1ccccc1)(NC(C)=O)C(F)(F)F (centres undefined),.,.,0,1,-7,.,1,.,3
Clc1ccc(Cn2ncc3c(N4CCCCC4)ncnc32)cc1,48*,52*,8,7,-17,45*,24*,38,24*
N#Cc1ccc(OCC(=O)OCC(=O)Nc2cc(C(F)(F)F)ccc2N2CCOCC2)cc1,-1,1,-1,-1,-12,.,.,.,.
COc1ccc(NC(=O)N2CCN(c3cccc(C(F)(F)F)c3)CC2)cc1,89*,94*,9,8,-10,8,11,21,24*
O=C(O)c1ccc(-c2ccccc2Cl)o1,9,-1,1,2,-11,.,.,.,.
CCN1CCN(c2cc(SC(C)C)nc(-c3ccc(OC)cc3)n2)CC1,46*,-17,.,.,.,74*,19*,29,5
Cc1cccc(C(CC(=O)NCCc2ccccc2)c2ccccc2)c1O (centres undefined),66*,30,-2,-2,-30,92*,3,61*,4
O=C(CSCc1c(F)cccc1Cl)NCCc1ccccc1,43*,12,-2,1,-1,80*,1,39,-2
COc1ccc2c(c1)OC[C@H]1[C@H]2N2C(=O)c3cc(OC)ccc3NC(=O)[C@@]2(C)[C@H]1c1ccccc1,2,7,0,0,-4,.,.,.,.
CCOC(=O)N1CCN(C(=O)CC(C)S(=O)(=O)c2cc3c(cc2C)NC(=O)CO3)CC1 (centres undefined),-1,-6,0,0,1,.,.,.,.
NC(c1ccccc1)c1csc(Nc2ccc(C(=O)c3ccccc3)cc2)n1 (centres undefined),30,32,.,.,.,.,.,.,.
Cc1ccc(/C=N/NC(=O)c2c(C)nc3ccc(Cl)cn23)cc1,0,-4,.,.,.,.,.,.,.
CCc1c(-c2ccc(OC)cc2)ncn1CCc1ccccc1OC,18,-16,.,.,.,.,.,.,.
CCN(CCNCC(O)COc1ccccc1C(C)C)c1cccc(C)c1 (centres undefined),73*,43,17,9,-7,79*,20*,58*,39*
CCOc1ccc2nc(SCC(=O)c3ccc(O)cc3O)sc2c1,2,-7,1,4,-20,.,.,.,.
O=C(CSc1nc2[nH]ncc2c(=O)[nH]1)NCCc1ccccc1,57*,12,0,1,-6,29,0,13,10
Cc1ccc(OCC(=O)NNC(=S)NC(=O)c2cccs2)c(C)c1,0,-12,.,.,.,.,.,.,.
SMILES,TAAR1 ag,TAAR1 antagonist,OXTR agonist,V1aR counter,OXTR potentiate,TAAR1 ag conf,Ga16 nonsel ag,TAAR1 desensitize,Ga16 antag count
CC1(c2ccc(OC(F)F)cc2)NC(=O)N(CC(=O)Nc2ccccc2)C1=O (centres undefined),148*,99*,47*,32*,-16,139*,92*,101*,73*
O=C(Cn1sc2ccccc2c1=O)Nc1ccc(Cl)cc1,55*,46,.,.,.,55*,30*,23,29*
COC(=O)C1=CC(=O)N2CCN=C2S1,1,-6,.,.,.,.,.,.,.
Nc1ccccc1SSc1ccccc1N,46*,16,-1,1,-6,34,11,3,7
Cc1ccc(C)c(N2C(=O)CC(Cc3ccc(Br)cc3)C2=O)c1 (centres undefined),1,15,0,1,-19,.,.,.,.
O=C1C(Cl)=C(O)C2(Cl)C(Cl)=C(Cl)C12Cl (centres undefined),0,12,.,.,.,.,.,.,.
C/C(=N\Nc1ncnc2sc(C)c(C)c12)c1ccccn1,135*,104*,124*,134*,-15,95*,95*,84*,86*
COc1ccc(C(C(=O)NC2CCCC2)N(Cc2ccco2)C(=O)c2snc(C(N)=O)c2N)cc1OC (centres undefined),14,43,1,1,-15,.,.,.,.
O=C(COC(=O)/C=C/c1ccc(OC(F)F)cc1)NCc1cccs1,82*,61*,2,3,-7,15,11,-1,5
Cc1ccccc1OCCCN1CCC(C(O)(c2ccccc2)c2ccccc2)CC1,37*,34,.,.,.,51*,19*,38,26*
